This is an account of results in ChEMBL document CHEMBL5030534, “Discovery of Novel Anti-Breast-Cancer Inhibitors by Synergistically Antagonizing Microtubule Polymerization and Aryl Hydrocarbon Receptor Expression” (J Med Chem, 2021).

Data set [1] has as its system MCF7. The data set can be described thus: Induction of apoptosis in human MCF7 cells assessed as necrotic cells at 2 nM measured after 24 hrs by Annexin V-FITC and PI staining based flow cytometry assay (reference value: 0.28%). It counts as functional. (A flow cytometer gives signals particle by particle.)
Data set [2] is described as follows: Toxicity in BALB/c nude mouse xenografted with human MCF7 cells assessed as effect on kidney at 0.5 to 1 mg/kg, iv administered every 2 days for 21 days by H and E staining based assay. In kind it is organism-based. Conditions: in vivo, 504 h, dose 0.5-1 mg/kg, time 21 day. In short, it runs like this:
(§1)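 Nude mice given 6 × 10⁶ MCF-7 cells subcutaneously on right flank; after 7 days randomized, eight per group. iv dosing every 2 days at 0.5 or 1 mg/kg; vehicle 10% DMSO/5% Tween 80/85% saline; paclitaxel 10 mg/kg and CA-4 20 mg/kg references. Body weight every 2 days; killed after 21 days; organs fixed, paraffin-sectioned, H&E stained.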

The nature of data set [3]: Antiproliferative activity against human MCF7/ADR cells assessed as reduction in cell viability incubated for 48 hrs by MTT assay. It counts as functional, cell-based. The following applies: MCF7, 48 h. A digest of the protocol: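 Cells seeded at 5 × 10³ per well, incubated overnight, then exposed to a range of compound concentrations for 48 h. MTT added for 4 h, medium replaced with DMSO, absorbance read at 570 nm. Three independent runs.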

Data set [4] has as its system MCF7. In words: Induction of apoptosis in human MCF7 cells assessed as increase in cleaved Caspase-9 protein expression at 1 to 4 nM. In kind it is functional, cell-based. Conditions: dose 1-4 nM. In short, it runs like this: (§2)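 MCF-7 seeded 4 × 10⁵ per well for 24 h, then DMSO or compound at 1, 2, 4 nM for 24 h. Lysates protein-normalized to 3 mg/mL by BCA, resolved on 4–20% SDS-PAGE and immunoblotted. Bands quantified relative to β-actin (cell-cycle proteins) or GAPDH (apoptosis proteins); n = 3.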

Data set [5] has as its system MCF7. In words: Cell cycle arrest in human MCF7 cells assessed as decrease in Cdc25c protein expression. In kind it is functional, cell-based. The following applies: dose 1-4 nM. In short, it runs like this:
as §2

Data set [6] relates to MCF7. In words: Induction of apoptosis in human MCF7 cells assessed as increase in Bax protein expression at 1 to 4 nM. It counts as functional, cell-based. The following applies: dose 1-4 nM. In short, it runs like this:
as §2

Data set [7] deals with T1, Cytochrome P450 1A1 (Homo sapiens, UniProt P04798).
T1 sequence (P04798 whole entry): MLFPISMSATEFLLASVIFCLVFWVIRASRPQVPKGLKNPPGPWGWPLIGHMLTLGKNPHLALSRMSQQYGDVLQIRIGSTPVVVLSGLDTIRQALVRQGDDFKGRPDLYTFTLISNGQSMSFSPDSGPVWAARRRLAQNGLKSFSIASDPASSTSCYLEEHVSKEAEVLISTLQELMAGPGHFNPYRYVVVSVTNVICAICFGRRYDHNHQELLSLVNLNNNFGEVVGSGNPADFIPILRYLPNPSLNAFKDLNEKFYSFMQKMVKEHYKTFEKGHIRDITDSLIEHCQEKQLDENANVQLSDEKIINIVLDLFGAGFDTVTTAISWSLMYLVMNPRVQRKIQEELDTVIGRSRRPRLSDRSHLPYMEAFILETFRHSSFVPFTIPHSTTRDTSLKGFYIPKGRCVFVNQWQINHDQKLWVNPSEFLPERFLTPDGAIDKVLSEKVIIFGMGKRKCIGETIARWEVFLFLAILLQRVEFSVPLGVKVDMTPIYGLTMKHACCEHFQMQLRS
The data set can be described thus: Inhibition of CYP1A1 signalling in human MCF7 cells assessed as reduction in CYP1A1 level incubated for 24 hrs by Western blot analysis. It counts as ADME, cell-based. The following applies: mcf7, 24 h, at 1 to 4 nM, dose 1-4 nM. A digest of the protocol:
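MCF-7 cells seeded 4 × 10⁵ per well, grown 24 h, then exposed to DMSO or 1, 2, 4 nM for 24 h; BAY 2416964 served as AhR antagonist reference. Lysates adjusted to 3 mg/mL protein by BCA, resolved on 4−20% SDS-PAGE, immunoblotted; AhR and CYP1A1 bands normalized to GAPDH. Three independent runs.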
A general note: Immunoblotting shows a protein as a band on a membrane.

Data set [8] deals with MCF7. In words: Induction of apoptosis in human MCF7 cells assessed as late apoptotic cells at 1 nM measured after 24 hrs by Annexin V-FITC and PI staining based flow cytometry assay (reference value: 2.06%). In kind it is functional.
The target in data set [9] is Tubulin (Homo sapiens) (UniProt P68371+Q9H4B7+P0DPH7+P68366+Q13509+Q71U36+P04350+Q3ZCM7+P07437+P68363+Q9BQE3+Q6PEY2+Q13885+Q9BVA1+Q9BUF5). The data set can be described thus: Induction of microtubule damage in human MCF7 cells at 0.5 nM incubated for 48 hrs by DAPI staining based immunofluorescence assay. It counts as cell-based. In short, it runs like this: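 Blocked with goat serum for 20 min, probed with anti-β-tubulin for 2 h, fluorescent secondary antibody and DAPI nuclear stain, imaged by laser confocal microscopy.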

For data set [10], the system named is MCF7. In words: Cell migration rate in human MCF7 cells at 2 nM incubated for 24 hrs by inverted fluorescence microscopic method (reference value: 11.51%). Conditions: MCF7, 24 h.
The nature of data set [11]: Toxicity in BALB/c nude mouse xenografted with human MCF7 cells assessed as effect on spleen at 0.5 to 1 mg/kg, iv administered every 2 days for 21 days by H and E staining based assay. Conditions: in vivo, 504 h, dose 0.5-1 mg/kg, time 21 day. In kind it is organism-based. A digest of the protocol:
as §1
On the technique in general: In xenograft studies the graft and the host belong to different species.

For data set [12], the system named is MCF7. In words: Induction of apoptosis in human MCF7 cells assessed as necrotic cells at 0.5 nM measured after 24 hrs by Annexin V-FITC and PI staining based flow cytometry assay (reference value: 0.28%). In kind it is functional.
The test system of data set [13] is MCF7. In words: Induction of apoptosis in human MCF7 cells assessed as decrease in of Bcl-2 protein expression at 1 to 4 nM. It counts as functional, cell-based. The following applies: dose 1-4 nM. In short, it runs like this:
as §2

In data set [14] the test system is MCF7. In words: Induction of apoptosis in human MCF7 cells assessed as necrotic cells at 1 nM measured after 24 hrs by Annexin V-FITC and PI staining based flow cytometry assay (reference value: 0.28%). It counts as functional.
Data set [15] has as its system MCF7. In words: Antitumor activity against human MCF7 cells xenografted in BALB/c nude mouse assessed as decrease in tumor weight at 0.5 mg/kg, iv administered every 2 days for 21 days and measured every 2 days. It counts as functional. Also on record: scale not given: the % may be the effect or the level left. The following applies: time 21 day. In short, it runs like this: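 MCF-7 cells (6 × 10⁶) injected subcutaneously into right flank of BALB/c nude mice; after 7 days animals randomized, eight per group. Dosing iv every 2 days for 21 days, vehicle 10% DMSO/5% Tween 80/85% saline. Tumor size and body weight recorded every 2 days; tumors excised and weighed at sacrifice.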

Data set [16] relates to MCF7. In words: Cell cycle arrest in human MCF7 cells assessed as decrease in Cdc2 protein expression. It counts as functional, cell-based. Conditions: dose 1-4 nM. In short, it runs like this:
as §2

Data set [17] has as its system MCF7. In words: Induction of apoptosis in human MCF7 cells assessed as late apoptotic cells at 2 nM measured after 24 hrs by Annexin V-FITC and PI staining based flow cytometry assay (reference value: 2.06%). In kind it is functional.
Data set [18] deals with MCF7. The data set can be described thus: Induction of apoptosis in human MCF7 cells assessed as early apoptotic cells at 2 nM measured after 24 hrs by Annexin V-FITC and PI staining based flow cytometry assay (reference value: 0.90%). In kind it is functional.
The test system of data set [19] is MCF7. The data set can be described thus: Antitumor activity against human MCF7 cells xenografted in BALB/c nude mouse assessed as reduction in tumor microvessel density at 1 mg/kg, iv administered every 2 days and measured after 21 days by immunohistochemistry analysis. It counts as functional, organism-based. Conditions: time 21.0 day. In short, it runs like this:
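Same subcutaneous MCF-7 nude-mouse xenografts dosed iv every 2 days for 21 days. Tumors then fixed, paraffin-embedded and sectioned. Apoptotic cells detected by TUNEL fluorescent staining with DNA counterstain; microvessel density measured by anti-CD31 immunohistochemistry.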

SMILES strings stand for the structures. Active and inactive are the calls of the source. No cut-off for these calls is given here.

On to `Cc1nc(N(C)c2ccc3c(c2)cc(C)n3C)c2ccccc2n1`, for which the Activity in data set [1] is 4.51%; in [2], “Non-Toxic”; in data set [5], “Dose-Dependent Effect”; in data set [8], 28.6%; in [11] it was “Non-Toxic”; in [12] it was 0.52%. The Activity in data set [14] is 3.27%; in [15] it was 73.2%; in data set [16] it was “Dose-Dependent Effect”; in [17], 45.1%; in data set [18] it was 12.1%. Moreover, in data set [3], the IC50 turned out to be 0.9 nM. Further, the outcome in data set [4], in data set [6], in data set [13] and in [19] was Active. Also, the “inhibition (INH)” value in data set [7] is “Dose-Dependent Effect”. In addition, in data set [9], the outcome was inactive. The molecule further showed a Migration rate at 0.002 µM in data set [10] of 3.78%.

Usually IC50 stands for the concentration that inhibits the measured activity by half.
